For one experiment, the system named is Bacillus subtilis. In words: Antibacterial activity against Bacillus subtilis 168 after 24 hrs by broth microdilution assay. The experiment is classed as functional. Particulars: subsp. subtilis str. 168, 24 h. The essentials: (§1)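 Twofold serial dilutions in LB broth, inoculated to a final 1 × 10^5 to 3 × 10^5 CFU/mL. Incubation at 37 °C for 24 h. MIC read visually as the lowest concentration giving no turbidity.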

In another experiment the test system is Enterococcus faecalis. In words: Antibacterial activity against Enterococcus faecalis FA2-2 after 24 hrs by broth microdilution assay. Format: functional. The essentials: as §1
On the technique in general: Dilution methods test growth across graded concentrations, often in twofold steps.

In a further experiment the test system is Shigella dysenteriae. Nature of the experiment: Antibacterial activity against Shigella dysenteriae ATCC 13313 after 24 hrs by broth microdilution assay. The experiment is classed as functional, organism-based.
In another experiment the test system is Enterococcus faecium. Nature of the experiment: Antibacterial activity against Enterococcus faecium ATCC 19434 after 24 hrs by broth microdilution assay. The experiment is classed as functional. As to conditions: ATCC 19434, 24 h. The essentials: as §1
Experiment [1] deals with Staphylococcus aureus. Nature of the experiment: Antibacterial activity against methicillin-resistant Staphylococcus aureus USA300 after 24 hrs by broth microdilution assay. Format: functional. Particulars: USA300, 24 h.
Experiment [2] deals with Staphylococcus aureus. In words: Antibacterial activity against Staphylococcus aureus Newman after 24 hrs by broth microdilution assay. Format: functional. The essentials:
as §1

In the next experiment the test system is Acinetobacter baumannii. In words: Antibacterial activity against Acinetobacter baumannii ATCC 19606 after 24 hrs by broth microdilution assay. The experiment is classed as functional, organism-based. Particulars: ATCC 19606 = CIP 70.34 = JCM 6841. The essentials: as §1
A further experiment has as its system Pseudomonas aeruginosa. In words: Antibacterial activity against Pseudomonas aeruginosa PAO1 after 24 hrs by broth microdilution assay. Format: functional, organism-based. The essentials:
as §1

The test system of a further experiment is Klebsiella pneumoniae. Nature of the experiment: Antibacterial activity against Klebsiella pneumoniae ATCC 35657 after 24 hrs by broth microdilution assay. The experiment is classed as functional, organism-based. The essentials:
as §1

The test system of the next experiment is Escherichia coli. In words: Antibacterial activity against Escherichia coli MG1655 after 24 hrs by broth microdilution assay. Particulars: K-12 substr. MG1655. The experiment is classed as functional, organism-based. The essentials:
as §1

The test system of a further experiment is Salmonella typhimurium. In words: Antibacterial activity against Salmonella typhimurium ATCC 14028 after 24 hrs by broth microdilution assay. Format: functional, organism-based. Particulars: Salmonella enterica subsp. enterica serovar Typhimurium. The essentials:
as §1

≈ marks a conversion by molar mass, not a printed value. Calls of active or inactive are those of the source. The calls are words filed in the database; no cut-off is given here.

From ChEMBL document CHEMBL4330171, “Characterization of the Biosynthetic Gene Cluster for the Antibiotic Armeniaspirols in Streptomyces armeniacus” (2019) come the findings set out here.

A word on the MIC: it is the lowest concentration that inhibits growth of the organism. A higher MIC goes with a less susceptible organism.

For the compound `CN[C@H](CC(C)C)C(=O)N[C@H]1C(=O)N[C@@H](CC(N)=O)C(=O)N[C@H]2C(=O)N[C@H]3C(=O)N[C@H](C(=O)N[C@H](C(=O)O)c4cc(O)cc(O)c4-c4cc3ccc4O)[C@H](O)c3ccc(c(Cl)c3)Oc3cc2cc(c3O[C@@H]2O[C@H](CO)[C@@H](O)[C@H](O)[C@H]2O[C@H]2C[C@](C)(N)[C@H](O)[C@H](C)O2)Oc2ccc(cc2Cl)[C@H]1O` [VANCOMYCIN], the minimum inhibitory concentration (MIC) with Bacillus subtilis amounted to 0.25 µg/mL (≈ 0.173 µM); against Enterococcus faecalis, 2 µg/mL (≈ 1.38 µM).

As for `CC[C@H](C)CCCc1c(O)ccc(C(=O)c2cc(Cl)c(Cl)[nH]2)c1O`, the outcome in the experiment on Shigella dysenteriae, in the experiment on Acinetobacter baumannii, with Pseudomonas aeruginosa, with Klebsiella pneumoniae, in the experiment on Escherichia coli and in the experiment on Salmonella typhimurium was inactive. In addition, the MIC came out at 2 µg/mL (≈ 5.4 µM) with Enterococcus faecium; 0.5 µg/mL (≈ 1.35 µM) in the experiment on Bacillus subtilis; 2 µg/mL (≈ 5.4 µM) against Staphylococcus aureus [1]; 1 µg/mL (≈ 2.7 µM) against Staphylococcus aureus [2]; 8 µg/mL (≈ 21.6 µM) with Enterococcus faecalis.

For `CCCCCCc1c(O)ccc2c1O[C@]1(C2=O)C(Cl)=C(Cl)C(=O)N1C` [ARMENIASPIROLE A], the outcome in the experiment with Shigella dysenteriae, with Acinetobacter baumannii, in the experiment with Pseudomonas aeruginosa, in the experiment with Klebsiella pneumoniae, in the experiment with Escherichia coli and in the experiment on Salmonella typhimurium was inactive. The MIC against Enterococcus faecium is over 32 µg/mL; against Bacillus subtilis, 2 µg/mL (≈ 5.2 µM); with Staphylococcus aureus [1], 0.5 µg/mL (≈ 1.3 µM); with Staphylococcus aureus [2] it was 0.5 µg/mL (≈ 1.3 µM); against Enterococcus faecalis, 16 µg/mL (≈ 41.6 µM).

As to `CC(C)CCCc1c(O)ccc2c1O[C@@]1(C=C(Cl)C(=O)N1)C2=O`, the outcome with Shigella dysenteriae, in the experiment with Acinetobacter baumannii, with Pseudomonas aeruginosa, with Klebsiella pneumoniae, with Escherichia coli and with Salmonella typhimurium was inactive. Further, the MIC in the experiment on Enterococcus faecium, with Bacillus subtilis, against Staphylococcus aureus [1], in the experiment with Staphylococcus aureus [2] and against Enterococcus faecalis was over 32 µg/mL in each case.

`CC(C)CCCc1c(O)ccc2c1O[C@]1(NC(=O)C(Cl)=C1Cl)C2=O`: the outcome in the experiment with Shigella dysenteriae, in the experiment on Acinetobacter baumannii, with Pseudomonas aeruginosa, in the experiment with Klebsiella pneumoniae, with Escherichia coli and in the experiment with Salmonella typhimurium was inactive. The MIC against Enterococcus faecium was over 32 µg/mL; against Bacillus subtilis, 16 µg/mL (≈ 43.2 µM); in the experiment on Staphylococcus aureus [1] it was 16 µg/mL (≈ 43.2 µM); in the experiment with Staphylococcus aureus [2], 8 µg/mL (≈ 21.6 µM); against Enterococcus faecalis it was over 32 µg/mL.

With `CCCCCCc1c(O)ccc(C(=O)c2cc(Cl)c(Cl)[nH]2)c1O`, the outcome in the experiment with Shigella dysenteriae, with Acinetobacter baumannii, with Pseudomonas aeruginosa, with Klebsiella pneumoniae, with Escherichia coli and in the experiment with Salmonella typhimurium was inactive. The MIC worked out at 2 µg/mL (≈ 5.61 µM) in the experiment on Enterococcus faecium; 0.5 µg/mL (≈ 1.4 µM) in the experiment on Bacillus subtilis; 1 µg/mL (≈ 2.81 µM) in the experiment on Staphylococcus aureus [1]; 1 µg/mL (≈ 2.81 µM) against Staphylococcus aureus [2]; 2 µg/mL (≈ 5.61 µM) with Enterococcus faecalis.

Consider `CCCCCCc1c(O)ccc2c1O[C@]1(NC(=O)C(Cl)=C1Cl)C2=O`, for which the outcome with Shigella dysenteriae, with Acinetobacter baumannii, with Pseudomonas aeruginosa, in the experiment on Klebsiella pneumoniae, in the experiment on Escherichia coli and in the experiment with Salmonella typhimurium was inactive. Moreover, the minimum inhibitory concentration (MIC) in the experiment on Enterococcus faecium is 32 µg/mL (≈ 86.4 µM); against Bacillus subtilis it was 8 µg/mL (≈ 21.6 µM); against Staphylococcus aureus [1], 16 µg/mL (≈ 43.2 µM); against Staphylococcus aureus [2] it was 8 µg/mL (≈ 21.6 µM); in the experiment with Enterococcus faecalis, over 32 µg/mL.

Turning to `CC(C)CCCc1c(O)ccc(C(=O)c2cc(Cl)c(Cl)[nH]2)c1O`, the result with Shigella dysenteriae, in the experiment with Acinetobacter baumannii, in the experiment on Pseudomonas aeruginosa, with Klebsiella pneumoniae, in the experiment with Escherichia coli and in the experiment with Salmonella typhimurium was inactive. In addition, the MIC came to 2 µg/mL (≈ 5.61 µM) with Enterococcus faecium; 0.5 µg/mL (≈ 1.4 µM) against Bacillus subtilis; 1 µg/mL (≈ 2.81 µM) in the experiment on Staphylococcus aureus [1]; 1 µg/mL (≈ 2.81 µM) in the experiment on Staphylococcus aureus [2]; 8 µg/mL (≈ 22.5 µM) against Enterococcus faecalis.

`CC[C@H](C)CCCc1c(O)ccc2c1O[C@@]1(C=C(Cl)C(=O)N1)C2=O`: the outcome in the experiment with Shigella dysenteriae, in the experiment on Acinetobacter baumannii, with Pseudomonas aeruginosa, in the experiment on Klebsiella pneumoniae, in the experiment with Escherichia coli and in the experiment on Salmonella typhimurium was inactive. Also, the MIC against Enterococcus faecium was over 32 µg/mL; against Bacillus subtilis, 16 µg/mL (≈ 45.7 µM); against Staphylococcus aureus [1] it was over 32 µg/mL; with Staphylococcus aureus [2], over 32 µg/mL; against Enterococcus faecalis, over 32 µg/mL.

Consider `CCCCCCc1c(O)ccc2c1O[C@@]1(C=C(Cl)C(=O)N1)C2=O`, for which the result with Shigella dysenteriae, with Acinetobacter baumannii, with Pseudomonas aeruginosa, in the experiment with Klebsiella pneumoniae, in the experiment on Escherichia coli and in the experiment with Salmonella typhimurium was inactive. Also, the MIC against Enterococcus faecium, with Bacillus subtilis, against Staphylococcus aureus [1], in the experiment with Staphylococcus aureus [2] and against Enterococcus faecalis was over 32 µg/mL in each case.

In the case of `CC(C)CCCc1c(O)ccc2c1O[C@@]1(C=C(Cl)C(=O)N1C)C2=O`, the outcome with Shigella dysenteriae, with Acinetobacter baumannii, in the experiment on Pseudomonas aeruginosa, with Klebsiella pneumoniae, in the experiment on Escherichia coli and in the experiment with Salmonella typhimurium was inactive. Further, the MIC in the experiment with Enterococcus faecium was over 32 µg/mL; against Bacillus subtilis it was 16 µg/mL (≈ 45.7 µM); in the experiment with Staphylococcus aureus [1], 16 µg/mL (≈ 45.7 µM); against Staphylococcus aureus [2], 4 µg/mL (≈ 11.4 µM); against Enterococcus faecalis, over 32 µg/mL.

Turning to `CC(C)CCCc1c(O)ccc2c1O[C@]1(C2=O)C(Cl)=C(Cl)C(=O)N1C` [ARMENIASPIROLE B], the outcome in the experiment on Shigella dysenteriae, in the experiment with Acinetobacter baumannii, in the experiment with Pseudomonas aeruginosa, with Klebsiella pneumoniae, in the experiment on Escherichia coli and in the experiment with Salmonella typhimurium was inactive. Further, the MIC is over 32 µg/mL against Enterococcus faecium; 4 µg/mL (≈ 10.4 µM) against Bacillus subtilis; 2 µg/mL (≈ 5.2 µM) against Staphylococcus aureus [1]; 0.5 µg/mL (≈ 1.3 µM) in the experiment with Staphylococcus aureus [2]; 32 µg/mL (≈ 83.3 µM) against Enterococcus faecalis.

In the case of `CC[C@H](C)CCCc1c(O)ccc2c1O[C@]1(NC(=O)C(Cl)=C1Cl)C2=O`, the outcome with Shigella dysenteriae, in the experiment with Acinetobacter baumannii, with Pseudomonas aeruginosa, with Klebsiella pneumoniae, in the experiment with Escherichia coli and in the experiment with Salmonella typhimurium was inactive. Also, the MIC was determined as 32 µg/mL (≈ 83.3 µM) with Enterococcus faecium; 8 µg/mL (≈ 20.8 µM) in the experiment with Bacillus subtilis; 8 µg/mL (≈ 20.8 µM) with Staphylococcus aureus [1]; 8 µg/mL (≈ 20.8 µM) in the experiment with Staphylococcus aureus [2]; 32 µg/mL (≈ 83.3 µM) with Enterococcus faecalis.

As for `CC[C@H](C)CCCc1c(O)ccc2c1O[C@@]1(C=C(Cl)C(=O)N1C)C2=O`, the result in the experiment with Shigella dysenteriae, in the experiment on Acinetobacter baumannii, in the experiment with Pseudomonas aeruginosa, in the experiment on Klebsiella pneumoniae, in the experiment on Escherichia coli and with Salmonella typhimurium was inactive. In addition, the MIC with Enterococcus faecium is over 32 µg/mL; in the experiment on Bacillus subtilis, 8 µg/mL (≈ 22 µM); in the experiment with Staphylococcus aureus [1], 8 µg/mL (≈ 22 µM); against Staphylococcus aureus [2] it was 2 µg/mL (≈ 5.5 µM); against Enterococcus faecalis it was over 32 µg/mL.

Regarding `CC[C@H](C)CCCc1c(O)ccc2c1O[C@]1(C2=O)C(Cl)=C(Cl)C(=O)N1C` [ARMENIASPIROLE C], the result in the experiment with Shigella dysenteriae, in the experiment with Acinetobacter baumannii, in the experiment with Pseudomonas aeruginosa, in the experiment on Klebsiella pneumoniae, in the experiment on Escherichia coli and with Salmonella typhimurium was inactive. The MIC against Enterococcus faecium was over 32 µg/mL; in the experiment with Bacillus subtilis it was 2 µg/mL (≈ 5.02 µM); in the experiment on Staphylococcus aureus [1], 0.5 µg/mL (≈ 1.26 µM); against Staphylococcus aureus [2], 0.5 µg/mL (≈ 1.26 µM); in the experiment on Enterococcus faecalis, over 32 µg/mL.

With `CCCCCCc1c(O)ccc2c1O[C@@]1(C=C(Cl)C(=O)N1C)C2=O`, the result in the experiment on Shigella dysenteriae, in the experiment with Acinetobacter baumannii, in the experiment with Pseudomonas aeruginosa, in the experiment with Klebsiella pneumoniae, in the experiment on Escherichia coli and in the experiment on Salmonella typhimurium was inactive. Besides, the MIC was over 32 µg/mL with Enterococcus faecium; 8 µg/mL (≈ 22.9 µM) in the experiment with Bacillus subtilis; 8 µg/mL (≈ 22.9 µM) with Staphylococcus aureus [1]; 4 µg/mL (≈ 11.4 µM) in the experiment on Staphylococcus aureus [2]; over 32 µg/mL against Enterococcus faecalis.
